The results in this text go back to ChEMBL document CHEMBL1800057, “Discovery of dual inducible/neuronal nitric oxide synthase (iNOS/nNOS) inhibitor development candidate 4-((2-cyclobutyl-1H-imidazo[4,5-b]pyrazin-1-yl)methyl)-7,8-difluoroquinolin-2(1H)-one (KD7332) part 2: identification of a novel, potent, and selective series of benzimidazole-quinolinone …” (J Med Chem, 2010).

A value given as a limit tells only on which side of the number the result lay.

A short description of data set [1]: Volume of distribution at steady state in mouse at 1 mg/kg, iv and 10 mg/kg, po. Type of data set: ADME, organism-based. The note with it: in vivo, read-out: Vdss.
Data set [2] in a line: Plasma clearance in mouse at 1 mg/kg, iv and 10 mg/kg, po. It counts as ADME, organism-based.
A short description of data set [3]: Cmax in mouse at 1 mg/kg, iv and 10 mg/kg, po. The note with it: in vivo. Type of data set: ADME, organism-based.
A further data set is filed under the species Homo sapiens. The data set is described as follows: Selectivity for human iNOS over human eNOS. An outline of the steps:
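Ratio of EC₅₀ values from transiently transfected HEK293 cells. iNOS: plasmid, 18 h with compound, 1400W control, n = 8/point. eNOS: 15 μg human eNOS plasmid, 24 h with compound at 37 °C, then A23187 (83 nM final) for 18 h, SEITU (100 μM final) control, n = 3/point. NO read by DAN fluorescence; each EC₅₀ from three runs of 10-point curves.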

The nature of data set [4]: Half life in mouse. Type of data set: ADME, organism-based. The note with it: in vivo.
The target of data set [5] is Nitric oxide synthase, inducible (Homo sapiens, UniProt P35228). The data set is described as follows: Inhibition of human iNOS. An outline of the steps: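 HEK293 cells grown to about 70% confluence in DMEM with 10% FBS and pen/strep, then transiently transfected with human iNOS plasmid using Fugene 6 for 4 h at 37 °C, 10% CO₂. Cells replated at 5e5 cells/mL and treated at once with compound; 1400W (100 μM final) as positive control. After 18 h, NO read as DAN-nitrite fluorescence. EC₅₀ from three runs, 10-point curves, n = 8/point.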

Data set [6] in a line: Half life in mouse at 1 mg/kg, iv and 10 mg/kg, po. Type of data set: ADME, organism-based. The note with it: in vivo.
The nature of data set [7]: Oral bioavailability in mouse at 10 mg/kg. Type of data set: ADME, organism-based. The note with it: in vivo.
The nature of data set [8]: Plasma clearance in mouse. Type of data set: ADME, organism-based.

Chain of Nitric oxide synthase, inducible (P35228 whole entry): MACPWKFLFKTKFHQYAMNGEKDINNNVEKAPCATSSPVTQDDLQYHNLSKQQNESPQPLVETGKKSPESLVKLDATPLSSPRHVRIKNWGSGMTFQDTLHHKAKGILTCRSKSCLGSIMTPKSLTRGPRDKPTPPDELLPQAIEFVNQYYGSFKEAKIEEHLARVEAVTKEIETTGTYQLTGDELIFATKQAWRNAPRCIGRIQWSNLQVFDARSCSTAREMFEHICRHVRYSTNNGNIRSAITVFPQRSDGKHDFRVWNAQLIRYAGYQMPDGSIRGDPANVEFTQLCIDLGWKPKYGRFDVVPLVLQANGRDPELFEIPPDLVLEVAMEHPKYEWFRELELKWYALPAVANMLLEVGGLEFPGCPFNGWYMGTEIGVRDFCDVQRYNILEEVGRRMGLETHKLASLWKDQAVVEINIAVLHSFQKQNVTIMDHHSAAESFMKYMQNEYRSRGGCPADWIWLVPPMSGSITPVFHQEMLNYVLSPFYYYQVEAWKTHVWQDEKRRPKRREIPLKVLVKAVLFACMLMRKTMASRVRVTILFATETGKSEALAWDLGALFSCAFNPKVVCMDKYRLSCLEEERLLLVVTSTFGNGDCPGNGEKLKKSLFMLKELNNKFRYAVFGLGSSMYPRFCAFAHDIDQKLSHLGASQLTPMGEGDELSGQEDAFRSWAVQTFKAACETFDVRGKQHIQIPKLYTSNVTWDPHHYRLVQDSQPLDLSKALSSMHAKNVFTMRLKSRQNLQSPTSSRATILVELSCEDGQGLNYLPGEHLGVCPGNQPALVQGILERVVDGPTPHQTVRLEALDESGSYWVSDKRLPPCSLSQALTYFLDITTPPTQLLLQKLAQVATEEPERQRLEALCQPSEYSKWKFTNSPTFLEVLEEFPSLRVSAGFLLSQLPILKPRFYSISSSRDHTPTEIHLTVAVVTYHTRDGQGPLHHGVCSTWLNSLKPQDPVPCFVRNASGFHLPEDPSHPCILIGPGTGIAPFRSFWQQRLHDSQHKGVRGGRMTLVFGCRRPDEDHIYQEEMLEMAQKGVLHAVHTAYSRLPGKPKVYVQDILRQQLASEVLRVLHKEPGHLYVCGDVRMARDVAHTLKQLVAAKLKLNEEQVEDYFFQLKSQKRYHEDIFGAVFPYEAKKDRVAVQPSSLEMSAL

For orientation: Cmax means the peak of the concentration-time curve. For orientation: half-life means how long it takes for the measured level to halve. Usually IC50 stands for the concentration at which inhibition is half-maximal. One may read the bioavailability as the share of a dose that reaches the circulation, judged against a reference dose that is usually intravenous. In the case of `Cc1ncsc1C(=O)N(Cc1cc(=O)[nH]c2c(F)cccc12)c1cccc(Cl)c1`, in data set [1], the Vd came out at 1.6 L/kg. The clearance in [2] and in [8] was > 100 mL/min/kg in each case. In data set [3], this compound gave a Cmax of 1400 ng/mL. In addition, in the data set listed under Homo sapiens, the Selectivity ratio is > 2000. Moreover, the half-life in [4] and in data set [6] was 12 min in each case. In [5], the midpoint of inhibition, the IC50, lay at 11 nM. Further, in data set [7], the bioavailability came to 7%.
